Data reported in ChEMBL document CHEMBL2375359, “Synthesis and antibacterial evaluation of novel pleuromutilin derivatives” (2013).
Converted amounts (≈) assume the structure as drawn.

Experiments:
Assay type in all cases: functional
Escherichia coli [1] = test: Antibacterial activity against Escherichia coli at 160 ug/ml after 24 hrs by Oxford cup assay; conditions: read-out: IZ
Summary of the method: (§1)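 Oxford cup diffusion with clinical isolates. Inoculum made in 0.9% saline to a McFarland standard and spread evenly on nutrient agar. Compound solutions, prepared as for the agar dilution test, were added at the stated concentration to Oxford cups set equidistant on the agar surface. Inhibition zones were measured after 24 h at 37 °C.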

Escherichia coli [2] = test: Antibacterial activity against Escherichia coli at 320 ug/ml after 24 hrs by Oxford cup assay; conditions: read-out: IZ; summary of the method: as §1
[3] = tested on: Staphylococcus epidermidis; test: Antibacterial activity against methicillin-resistant Staphylococcus epidermidis at 160 ug/ml after 24 hrs by Oxford cup assay; conditions: read-out: IZ
Summary of the method: (§2)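 Oxford cup diffusion: clinical isolate inoculum in 0.9% saline set by McFarland standard, spread evenly on nutrient agar. Cups placed equidistant on the surface and filled with compound solutions prepared as for the agar dilution test, at several concentrations. Inhibition zone measured after 24 h at 37 °C.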

[4] = tested on: Staphylococcus epidermidis; test: Antibacterial activity against methicillin-resistant Staphylococcus epidermidis at 80 ug/ml after 24 hrs by Oxford cup assay; conditions: read-out: IZ; summary of the method: as §2
Staphylococcus aureus [5] = test: Antibacterial activity against methicillin-resistant Staphylococcus aureus at 320 ug/ml after 24 hrs by Oxford cup assay; conditions: read-out: IZ; summary of the method: as §2
Staphylococcus aureus [6] = test: Antibacterial activity against methicillin-resistant Staphylococcus aureus at 80 ug/ml after 24 hrs by Oxford cup assay; conditions: read-out: IZ; summary of the method: as §2
Streptococcus agalactiae [7] = test: Antibacterial activity against Streptococcus agalactiae at 320 ug/ml after 24 hrs by Oxford cup assay; conditions: read-out: IZ; summary of the method: as §1
Staphylococcus aureus [8] = test: Antibacterial activity against methicillin-resistant Staphylococcus aureus at 160 ug/ml after 24 hrs by Oxford cup assay; conditions: read-out: IZ; summary of the method: as §2
Streptococcus agalactiae [9] = test: Antibacterial activity against Streptococcus agalactiae at 160 ug/ml after 24 hrs by Oxford cup assay; conditions: read-out: IZ; summary of the method: as §1
Staphylococcus aureus [10] = test: Antibacterial activity against methicillin-resistant Staphylococcus aureus after 48 hrs by agar dilution method
Summary of the method: (§3)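 Agar dilution per NCCLS: 2-fold serial dilutions incorporated into hot Mueller-Hinton agar. Clinical isolates grown from blood slants, suspended in sterile 0.90% NaCl to about 10⁵–10⁶ cfu/mL, spotted onto plates. Incubation 36.5 °C, 48 h. MIC taken as the lowest concentration giving complete growth inhibition. Run in triplicate at pH 7.40.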

Escherichia coli [11] = test: Antibacterial activity against Escherichia coli after 48 hrs by agar dilution method
Summary of the method: (§4)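 Agar dilution per NCCLS on clinical isolates. 2-fold serial dilutions of compound (2 mL) mixed into 18 mL hot Mueller-Hinton agar. Inoculum from blood slants, adjusted to approx. 10⁵–10⁶ cfu/mL in sterile 0.90% NaCl, then spotted onto the plates. Incubated 36.5 °C, 48 h. MIC is the lowest concentration giving complete growth inhibition. Run in triplicate at pH 7.40.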

Streptococcus agalactiae [12] = test: Antibacterial activity against Streptococcus agalactiae after 48 hrs by agar dilution method; summary of the method: as §4
Escherichia coli [13] = test: Antibacterial activity against Escherichia coli at 80 ug/ml after 24 hrs by Oxford cup assay; conditions: read-out: IZ; summary of the method: as §1
[14] = tested on: Staphylococcus epidermidis; test: Antibacterial activity against methicillin-resistant Staphylococcus epidermidis at 320 ug/ml after 24 hrs by Oxford cup assay; conditions: read-out: IZ; summary of the method: as §2
[15] = tested on: Staphylococcus epidermidis; test: Antibacterial activity against methicillin-resistant Staphylococcus epidermidis after 48 hrs by agar dilution method; summary of the method: as §3
Streptococcus agalactiae [16] = test: Antibacterial activity against Streptococcus agalactiae at 80 ug/ml after 24 hrs by Oxford cup assay; conditions: read-out: IZ; summary of the method: as §1

Row | Structure (SMILES) | zone of inhibition at 160 µg/mL (Escherichia coli [1]) [mm] | zone of inhibition at 320 µg/mL (Escherichia coli [2]) [mm] | zone of inhibition at 160 µg/mL [3] [mm] | zone of inhibition at 80 µg/mL [4] [mm] | zone of inhibition at 320 µg/mL (Staphylococcus aureus [5]) [mm] | zone of inhibition at 80 µg/mL (Staphylococcus aureus [6]) [mm] | zone of inhibition at 320 µg/mL (Streptococcus agalactiae [7]) [mm] | zone of inhibition at 160 µg/mL (Staphylococcus aureus [8]) [mm] | zone of inhibition at 160 µg/mL (Streptococcus agalactiae [9]) [mm] | MIC (Staphylococcus aureus [10]) [µg/mL] | MIC (Escherichia coli [11]) [µg/mL] | MIC (Streptococcus agalactiae [12]) [µg/mL] | zone of inhibition at 80 µg/mL (Escherichia coli [13]) [mm] | zone of inhibition at 320 µg/mL [14] [mm] | MIC [15] [µg/mL] | zone of inhibition at 80 µg/mL (Streptococcus agalactiae [16]) [mm]
1 | C=C[C@]1(C)C[C@@H](OC(=O)CSC(C)(C)CNC(=O)[C@H](N)c2ccccc2)[C@]2(C)[C@H](C)CC[C@]3(CCC(=O)[C@H]32)[C@@H](C)[C@@H]1O | 11.3 | 10.8 | 10 | 10.9 | 10.2 | 9.41 | 11 | 9.98 | 10.6 | 2 (≈ 3.34 µM) | 8 (≈ 13.4 µM) | 16 (≈ 26.7 µM) | 9.2 | 10.8 | 16 (≈ 26.7 µM) | 10.1
2 | C=C[C@]1(C)C[C@@H](OC(=O)CSC(C)(C)CNC(=O)[C@@H](N)c2ccccc2)[C@]2(C)[C@H](C)CC[C@]3(CCC(=O)[C@H]32)[C@@H](C)[C@@H]1O | 9.89 | 10.7 | 10.6 | 10.3 | 10.3 | 9.82 | 11.2 | 10.1 | 10.4 | 0.25 (≈ 0.417 µM) | 4 (≈ 6.68 µM) | 8 (≈ 13.4 µM) | 10 | 11.2 | 4 (≈ 6.68 µM) | 10.7
3 | C=C[C@]1(C)C[C@@H](OC(=O)CSC(C)(C)CNC(=O)c2cc3ccccc3[nH]2)[C@]2(C)[C@H](C)CC[C@]3(CCC(=O)[C@H]32)[C@@H](C)[C@@H]1O | 9.52 | 10.8 | 8.84 | 10.3 | 8.52 | 9.05 | 9.25 | 8.77 | 9.62 | 2 (≈ 3.28 µM) | 16 (≈ 26.3 µM) | 8 (≈ 13.1 µM) | 8.87 | 9 | 16 (≈ 26.3 µM) | 9.31
4 | C=C[C@]1(C)C[C@@H](OC(=O)CSC(C)(C)CNC(=O)OCC(C)C)[C@]2(C)[C@H](C)CC[C@]3(CCC(=O)[C@H]32)[C@@H](C)[C@@H]1O | 9.55 | 10.3 | 11 | 10.6 | 10.9 | 9.64 | 10.2 | 9.56 | 9.01 | 2 (≈ 3.53 µM) | 16 (≈ 28.3 µM) | 4 (≈ 7.07 µM) | 9.91 | 11.1 | 8 (≈ 14.1 µM) | 9.85
5 | C=C[C@]1(C)C[C@@H](OC(=O)CSC(C)(C)CNC(=O)OCc2ccccc2)[C@]2(C)[C@H](C)CC[C@]3(CCC(=O)[C@H]32)[C@@H](C)[C@@H]1O | 15.3 | 14.7 | 10.2 | 11 | 12.7 | 10.4 | 11.5 | 11.5 | 10.6 | 4 (≈ 6.67 µM) | 32 (≈ 53.3 µM) | 16 (≈ 26.7 µM) | 11.7 | 11 | 32 (≈ 53.3 µM) | 10.7
6 | C=C[C@]1(C)C[C@@H](OC(=O)CSCCN(CC)CC)[C@]2(C)[C@H](C)CC[C@]3(CCC(=O)[C@H]32)[C@@H](C)[C@@H]1O [TIAMULIN] | 16.5 | 18.3 | 15.6 | 14.5 | 18.3 | 16.5 | 12.3 | 17.6 | 11.4 | 0.5 (≈ 1.01 µM) | 2 (≈ 4.05 µM) | 2 (≈ 4.05 µM) | 15.2 | 16.4 | 2 (≈ 4.05 µM) | 11.1
7 | C=C[C@]1(C)C[C@@H](OC(=O)CSC(C)(C)CNC(=O)[C@H](N)C(C)C)[C@]2(C)[C@H](C)CC[C@]3(CCC(=O)[C@H]32)[C@@H](C)[C@@H]1O [VALNEMULIN] | 23.7 | 24.5 | 25.9 | 22.6 | 25.8 | 20.4 | 15.8 | 22.9 | 14.5 | 0.125 (≈ 0.221 µM) | 0.5 (≈ 0.885 µM) | 0.5 (≈ 0.885 µM) | 19.5 | 27.5 | 0.5 (≈ 0.885 µM) | 12.8
